Source: PubChem BioAssay
The list is not random: actives were taken first. Their share in the collection is about 4.6%.
TAAR1 agonist = human TAAR1 agonism; Q96RJ0; CHO RD-HGA16 TAAR1, Fluo-8 calcium fluorescence; vehicle wells 0%, saturating PEA agonist 100%; activation, % at 3 µM; 360,000 compounds, 0.99% hits;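 active means activation above the mean activation of all test compounds in the run plus 3 SD, cut at about 38% in these data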
Target sequence (Q96RJ0 whole entry, looked up): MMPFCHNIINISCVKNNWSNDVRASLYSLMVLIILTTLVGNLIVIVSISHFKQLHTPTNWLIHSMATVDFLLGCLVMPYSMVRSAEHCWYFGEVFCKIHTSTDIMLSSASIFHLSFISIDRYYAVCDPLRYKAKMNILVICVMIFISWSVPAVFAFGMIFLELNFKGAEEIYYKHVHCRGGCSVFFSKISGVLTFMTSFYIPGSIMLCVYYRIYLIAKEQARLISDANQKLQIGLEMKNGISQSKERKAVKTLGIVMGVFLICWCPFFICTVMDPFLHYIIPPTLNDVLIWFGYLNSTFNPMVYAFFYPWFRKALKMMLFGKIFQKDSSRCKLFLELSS
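Test system: RD-HGA16 (CHO) cells co-expressing Gα16 and hTAAR1 / Benchmarks: DMSO vehicle as 0%, PEA at EC100 as 100% / Repeats: no replicates (n 1) / Measure: % activation from peak over basal fluorescence ratio, DMSO-to-PEA scaled / Timing: 17-24 h plating, Fluo-8 75 min 37 °C, 30 min RT / Technique: kinetic Fluo-8 calcium fluorescence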
OX1R antag-1 = antagonists of human orexin 1 receptor (OX1R) | OX1R-expressing cells, FRET antagonist read-out | O43613 | AID 485270 | 330,000 compounds, 1.8% hits | inhibition, % at 6.6 µM; in the data active means inhibition mostly above about 38%, no sharp cut-off; inactive means mostly below about 40%;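 further: 0% = agonist challenge alone and 100% = reference antagonist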
OX1R antag-2 = antagonists of human orexin 1 receptor; CHO/OX1R cells, Fluo-8 calcium fluorescence, orexin A; AID 434989; inhibition, % at 5 µM; 330,000 compounds, 0.43% hits;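 active means inhibition above its plate's threshold, mean inhibition of all tested compounds on the plate plus 3 SD, cut at about 37% in these data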;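 further: 0% = orexin A challenge wells and 100% = SB-334867-A antagonist wells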
TAAR1 antag = human TAAR1 antagonism | CHO RD-HGA16 TAAR1, Fluo-8 calcium fluorescence, antagonist | inhibition, % at 3 µM | 360,000 compounds, 1.5% hits;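 active means inhibition above a per-plate cutoff, the mean inhibition of test compounds on that plate plus 3 SD, cut at about 49% in these data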;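 further: 0% = DMSO plus EC80 beta-PEA response and 100% = DMSO alone without agonist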
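Test system – hTAAR1-expressing CHO RD-HGA16 cells, Gα16-coupled · Reagent – β-PEA at EC80 concentration, post-compound challenge · Compound dosing – 3 µM, single point · Timing – 140 s kinetic read after compound, 140 s after agonist · Detection – Fluo-8 intracellular calcium dye fluorescence, real-time kinetic reads · Control set – DMSO and EC80 PEA controls · Repeats – n of 1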
GPR7 antagonist = antagonists of human GPR7 (neuropeptides B/W receptor 1). P48145. 290,000 compounds, 1.1% hits. GPR7-expressing cells, fluorescence antagonist assay. inhibition, % at 4.4 µM. AID 1861; in the data active means inhibition above about 16%, passing the limit was not always enough;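 further: cells stimulated with the agonist NPW; 0% = agonist with vehicle and 100% = vehicle without agonist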
Target sequence (P48145 whole entry, looked up): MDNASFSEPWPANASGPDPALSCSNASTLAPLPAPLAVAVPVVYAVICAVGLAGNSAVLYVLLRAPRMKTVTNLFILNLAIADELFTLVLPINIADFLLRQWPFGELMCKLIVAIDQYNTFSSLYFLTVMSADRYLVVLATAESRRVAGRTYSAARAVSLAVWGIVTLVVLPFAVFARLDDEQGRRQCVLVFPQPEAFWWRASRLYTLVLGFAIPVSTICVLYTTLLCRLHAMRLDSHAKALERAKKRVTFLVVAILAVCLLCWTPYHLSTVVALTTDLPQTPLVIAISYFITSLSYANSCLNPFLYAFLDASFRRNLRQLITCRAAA
CHO parental Ca = counter-screen: ATP calcium response change in parental CHO cells | 330,000 compounds, 0.63% hits | inhibition, % at 5.6 µM | AID 463079 | parental CHO-K1, ATP-induced calcium, Fluo-8 fluorescence;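 active means inhibition above that plate's mean sample inhibition plus 3 SD, cut at about 26% in these data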;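 further: 0% = ATP-challenged DMSO wells and 100% = DMSO wells without ATP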
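Material – parental CHO cells · Reagent – ATP stimulus · Compound – single nominal dose of 5.6 µM per compound · Detection – Fluo-8 fluorescence · Read-out basis – percent inhibition of calcium signal · Controls – ATP-challenged DMSO wells low, unchallenged DMSO wells high · Repeats – no replicates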
OX1R Fluo8 conf = confirmation of human orexin 1 receptor antagonists | shares compounds with OX1R antag-2 | CHO/OX1R cells, orexin A calcium Fluo-8 fluorescence | inhibition, % at 5 µM | 1,100 compounds, 38% hits; in the data active means inhibition above about 29%;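 further: 0% = agonist challenge alone and 100% = reference antagonist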
CHO Ca triplic = counter-screen for OX1R antagonists: effect in parental CHO cells; shares compounds with OX1R antag-2; parental CHO-K1, ATP-induced calcium, Fluo-8 fluorescence; 1,100 compounds, 9.3% hits; inhibition, % at 5.6 µM; AID 492965;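 active means inhibition above a per-plate limit, the mean inhibition of that plate's test compounds plus 3 SD, cut at about 25% in these data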;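 further: 0% = ATP challenge with DMSO and 100% = DMSO without ATP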
OX1R HTRF conf = OX1R (human) antagonism, HTRF confirmed. OX1R-expressing cells, HTRF antagonist assay. AID 492964. shares compounds with OX1R antag-1. 1,800 compounds, 49% hits. inhibition, % at 6.6 µM; in the data active means inhibition above about 55%;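 further: CHO cells expressing OX1R stimulated with orexin A at about EC80; 0% = agonist challenge alone and 100% = reference antagonist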
CHO-K1 HTRF = counter-screen for OX1R antagonists: effect in parental CHO-K1 cells | shares compounds with OX1R antag-1 | HTRF counterscreen | inhibition, % at 6.6 µM | 1,800 compounds, 48% hits; in the data active means inhibition above about 17%;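 further: 0% = agonist challenge with vehicle and 100% = vehicle alone without agonist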
Active calls of the source: *.

Results for Cc1ccc(C(C)C)c(OCCCNCc2cccnc2)c1 ?
TAAR1 agonist: 14.7; OX1R antag-1: 28.1; OX1R antag-2: -22.9; TAAR1 antag: -10.3; GPR7 antagonist: -5.8; CHO parental Ca: -29.1

How did Cc1ccc(-c2c(C)sc(NC(=O)C3C4CCC(O4)C3C(=O)O)c2C(=O)OC(C)C)cc1 (centres undefined) do in these assays?
TAAR1 agonist: 16.4; OX1R antag-1: 77.7*; OX1R antag-2: 51.5*; TAAR1 antag: 7.2; GPR7 antagonist: -16.8; CHO parental Ca: -11.6; OX1R Fluo8 conf: 7.2; CHO Ca triplic: 3.3; OX1R HTRF conf: 60.1*; CHO-K1 HTRF: 8.8

Results for CCn1c(SCC(=O)Nc2nc(-c3ccccc3)cs2)nnc1-c1ccccc1 ?
TAAR1 agonist: 4.7; OX1R antag-1: 62.0*; OX1R antag-2: 54.1*; TAAR1 antag: 26.3; GPR7 antagonist: -10.8; CHO parental Ca: -13.8; OX1R Fluo8 conf: 14.5; CHO Ca triplic: 2.1; OX1R HTRF conf: 72.0*; CHO-K1 HTRF: 0.1

How did O=C(CSc1ccccc1Cl)N1CCC(c2nc3ccccc3s2)CC1 do in these assays?
TAAR1 agonist: 12.8; OX1R antag-1: 33.4; OX1R antag-2: -21.9; TAAR1 antag: 19.7; GPR7 antagonist: -8.2; CHO parental Ca: -10.8

How did Cc1nc2ccc(NC(=O)c3oc4ccc(F)cc4c3C)cc2s1 do in these assays?
OX1R antag-1: 100.3*; OX1R antag-2: 72.3*; CHO parental Ca: -9.0; OX1R Fluo8 conf: 58.8*; CHO Ca triplic: -10.7; OX1R HTRF conf: 92.6*; CHO-K1 HTRF: 12.7

What do the screens show for `Cc1ccnc2ccc(-c3nc4ccccc4o3)cc12`?
TAAR1 agonist: 12.4; OX1R antag-1: 92.0*; OX1R antag-2: 40.8*; TAAR1 antag: 0.3; GPR7 antagonist: -11.5; CHO parental Ca: -24.9; OX1R Fluo8 conf: 48.1*; CHO Ca triplic: -18.2; OX1R HTRF conf: 93.6*; CHO-K1 HTRF: 9.5

How did CC1(c2nnnn2Cc2ccccc2)CCC(=O)N1Cc1cccs1 (centres undefined) do in these assays?
TAAR1 agonist: 2.6; TAAR1 antag: -13.1

Results for O=C(Nc1nnc([C@@H]2C[C@H](O)[C@@H](CO)O2)s1)Nc1ccccc1C(F)(F)F ?
TAAR1 agonist: 1.9; TAAR1 antag: 1.2

How did C=CCn1c(SCC(=O)Nc2cc3oc4ccccc4c3cc2OC)nnc1-c1cnccn1 do in these assays?
TAAR1 agonist: 3.9; OX1R antag-1: 90.8*; OX1R antag-2: 57.2*; TAAR1 antag: 1.0; GPR7 antagonist: 2.7; CHO parental Ca: -11.8; OX1R Fluo8 conf: 65.7*; CHO Ca triplic: -7.0; OX1R HTRF conf: 90.5*; CHO-K1 HTRF: 3.4

How did COc1cccc(C(=O)Nc2nnc(S(=O)(=O)Nc3cccc(C)c3)s2)c1 do in these assays?
TAAR1 agonist: 1.1; OX1R antag-1: 89.5*; OX1R antag-2: 36.4; TAAR1 antag: 0.2; GPR7 antagonist: -0.2; CHO parental Ca: 1.6; OX1R Fluo8 conf: 41.4*; CHO Ca triplic: 1.9; OX1R HTRF conf: 74.9*; CHO-K1 HTRF: 1.5

What do the screens show for `NC(=O)c1c(N)[nH]c(C(=O)c2ccccc2)c1-c1ccccc1Cl`?
TAAR1 agonist: 8.6; TAAR1 antag: 18.6

How did Cc1cc2c(c(=O)o1)[C@@]1(C(=O)N(C)c3ccccc31)C1=C(CCCC1=O)O2 do in these assays?
TAAR1 agonist: 0.1; TAAR1 antag: -6.4

Results for Cc1ccc(-c2ccc(/C=N\NC(=O)C3C(=O)NCC3c3ccccc3)o2)cc1Cl (centres undefined) ?
TAAR1 agonist: 12.5; OX1R antag-1: 69.5*; OX1R antag-2: 29.3; TAAR1 antag: 5.5; GPR7 antagonist: -4.8; CHO parental Ca: -5.4; OX1R Fluo8 conf: 48.3*; CHO Ca triplic: 5.0; OX1R HTRF conf: 60.9*; CHO-K1 HTRF: 11.1

Results for CCn1c(SCC(=O)Nc2ccc3c(c2)oc2ccccc23)nnc1-c1ccc(N)cc1 ?
TAAR1 agonist: 6.0; OX1R antag-1: 83.8*; OX1R antag-2: 36.5; TAAR1 antag: 0.1; GPR7 antagonist: 5.0; CHO parental Ca: -3.2; OX1R Fluo8 conf: 37.5*; CHO Ca triplic: -21.3; OX1R HTRF conf: 41.9; CHO-K1 HTRF: -13.6

What do the screens show for `O=C(Nc1sc2c(c1C(=O)NCC1CCCO1)CCCC2)c1cccs1` (centres undefined)?
TAAR1 agonist: 7.3; OX1R antag-1: 40.0*; OX1R antag-2: 48.0*; TAAR1 antag: 32.9; GPR7 antagonist: -8.9; CHO parental Ca: 14.8; OX1R Fluo8 conf: -4.0; CHO Ca triplic: -10.8; OX1R HTRF conf: 45.2; CHO-K1 HTRF: 9.0

Results for COc1cccc(/C=N/NC(=O)c2nnn(-c3nonc3N)c2CN(C)c2ccccc2)c1 ?
TAAR1 agonist: 4.4; OX1R antag-1: 69.6*; OX1R antag-2: 52.0*; TAAR1 antag: 20.3; GPR7 antagonist: -12.2; CHO parental Ca: 8.7; OX1R Fluo8 conf: 40.6*; CHO Ca triplic: -2.8; OX1R HTRF conf: 93.1*; CHO-K1 HTRF: -2.0

How did CC(=O)Nc1cc(=O)c2cccnc2[nH]1 do in these assays?
TAAR1 agonist: 2.2; TAAR1 antag: -11.2

Results for Cc1nc2ccccc2c2oc(C(=O)N3CCN(c4ccc([N+](=O)[O-])cc4)CC3)cc12 ?
TAAR1 agonist: 0.2; OX1R antag-1: 6.4; OX1R antag-2: -1.4; TAAR1 antag: 5.0; GPR7 antagonist: -0.1; CHO parental Ca: -11.2

How did COC(=O)c1c(N)[nH]c(C(=O)c2ccccc2)c1-c1ccccc1Br do in these assays?
TAAR1 agonist: 13.2; TAAR1 antag: 23.7
